# CHRM4 agonist: CHRM4 agonism in calcium assay; P08173; CHO-K1 hM4/Gqi5, Fluo-8 calcium fluorescence; vehicle 0%, full acetylcholine response 100%; activation, % at 3 µM; 360,000 compounds, 0.14% hits;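 active = activation above the run mean over all test wells plus 3 SD, cut at about 32% in these data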;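 also: peak over basal fluorescence ratio per well then scaled between controls; 0% = DMSO wells and 100% = acetylcholine at EC100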
# M4 PAM: CHRM4 positive allosteric modulation | P08173 | CHO-K1 hM4/Gqi5, Fluo-8 calcium fluorescence, ACh EC20; 0% = ACh EC20, 100% = maximal ACh | activation, % at 3 µM | 360,000 compounds, 0.4% hits;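 active = activation above its plate's cutoff, the mean activation of sample wells plus 3 SD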
# CHRM4 antagonist: antagonists of human muscarinic M4 receptor (CHRM4); CHO-hM4 cells, ACh EC80, Fluo-8 calcium fluorescence; inhibition, % at 3 µM; 360,000 compounds, 0.73% hits; AID 624125;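 active = inhibition above its plate's cutoff, the mean inhibition of sample wells plus 3 SD, cut at about 27% in these data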;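 also: 0% = acetylcholine EC80 with DMSO and 100% = DMSO without agonist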
# CHRM5 antagonist: blocks acetylcholine activation of human M5 receptor; CHO-hM5 cells, Fluo-8 calcium fluorescence, ACh EC80; P08912; 360,000 compounds, 0.59% hits; inhibition, % at 3 µM;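 active = inhibition above a per-plate cutoff, the mean of that plate's test compounds plus 3 SD, cut at about 27% in these data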;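 also: 0% = acetylcholine EC80 with DMSO and 100% = DMSO without agonist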
# Target sequence (P08912 whole entry, looked up): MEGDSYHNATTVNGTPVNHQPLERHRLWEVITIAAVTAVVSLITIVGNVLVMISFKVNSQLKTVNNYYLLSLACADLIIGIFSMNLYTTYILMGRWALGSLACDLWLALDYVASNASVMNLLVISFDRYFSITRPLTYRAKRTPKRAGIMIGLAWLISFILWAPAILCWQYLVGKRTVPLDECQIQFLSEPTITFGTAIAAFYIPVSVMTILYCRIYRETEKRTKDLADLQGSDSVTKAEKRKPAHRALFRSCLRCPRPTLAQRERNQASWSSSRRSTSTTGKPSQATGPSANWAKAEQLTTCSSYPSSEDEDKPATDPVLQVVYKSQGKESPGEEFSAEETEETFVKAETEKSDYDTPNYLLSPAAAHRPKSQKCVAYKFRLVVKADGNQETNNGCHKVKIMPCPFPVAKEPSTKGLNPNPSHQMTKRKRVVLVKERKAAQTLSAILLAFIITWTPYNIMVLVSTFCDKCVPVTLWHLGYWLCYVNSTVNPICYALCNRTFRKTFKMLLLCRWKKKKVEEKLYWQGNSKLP
# M5 PAM: CHRM5 positive allosteric modulation; P08912; CHO-K1 hM5, Fluo-8 calcium, ACh EC20 PAM; 0% = ACh EC20, 100% = ACh EC100; activation, % at 3 µM; 360,000 compounds, 0.3% hits;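 active = activation above the run cutoff, the mean activation of all test compounds plus 3 SD, cut at about 18% in these data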
#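 System: CHO-K1 cell line with stable human muscarinic M5 receptor expression | Also added: EC20 acetylcholine as agonist stimulus | Compound: One concentration, 3 µM final (nominal) | Timing: Fluo-8 loading 80 min at 37 °C plus 30 min room temperature | Measured by: Fluo-8 calcium dye fluorescence, kinetic read | Read-out basis: % activation, ACh-normalized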
# M5 ag: agonists of human muscarinic M5 receptor (CHRM5) | P08912 | CHO-K1 hM5 cells, Fluo-8 calcium fluorescence; 0% DMSO wells, 100% maximal acetylcholine response | activation, % at 3 µM | 360,000 compounds, 0.19% hits;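 active = activation above the run's mean over test compounds plus 3 SD, cut at about 23% in these data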;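 also: signal is peak over basal fluorescence ratio across the kinetic read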
# Starred values were filed as active, the others as inactive. A selection: hits, their analogues and other compounds. The true share with any hit is near 1.9%.
SMILES,CHRM4 agonist,M4 PAM,CHRM4 antagonist,CHRM5 antagonist,M5 PAM,M5 ag
CCn1cc(C(=O)N(C)c2ccc(OC)cc2OC)c2cc(OC)c(OC)cc2c1=O,2,14*,-27,0,11,-4
Cc1cccc(C(=O)O/N=C(\N)c2cccc([N+](=O)[O-])c2)c1,0,9,11,-9,4,0
Cc1ccc(C(=O)Nc2nnc(-c3ccco3)o2)cc1,2,17,2,14,22*,2
CCOC(=O)[C@]12CCC=C1N(Cc1ccco1)C(=O)[C@H](CC(=O)NCc1ccc(C)o1)C2,1,2,-2,-2,0,0
COC(=O)C1(c2ccccc2)NC(c2cccs2)C2C(=O)N(c3ccccc3)C(=O)C21 (stereo unspecified),18,16,-20,-11,-3,53*
N#CC1(Nc2cccc(Cl)c2)CCCC1,1,5,-3,20,6,-1
CC(C(O)C12CC3CC(CC(C3)C1)C2)N1CCCCC1 (stereo unspecified),0,-19,40*,6,-1,-11
CN1CCN(C2=Cc3ccccc3Sc3cc(F)c(F)cc32)CC1,4,-17,17,22,-43,-12
C[C@H](CO)N1C[C@H](C)[C@@H](CN(C)S(C)(=O)=O)Oc2ccc(NC(=O)Nc3ccccc3)cc2C1=O,3,4,-2,0,22*,2
O=C(Cc1ccc(Cl)cc1)Nc1ccc(S(=O)(=O)Nc2cnc3ccccc3n2)cc1,0,3,-4,2,1,-8
C(=N\Nc1nc(-c2ccccc2)cs1)/c1ccncc1,4,0,-2,6,-8,0
O=C(NCc1cccc(F)c1)c1[nH]c(C(F)(F)F)nc1-c1ccccc1,17,1,-24,10,-8,5
N#CC(CCc1ccccc1[N+](=O)[O-])(CCc1ccccc1[N+](=O)[O-])C(N)=O,15,-7,-6,16,-12,3
COc1ccccc1CCN1CCCC(CN(C)CC(C)(C)CO)C1 (stereo unspecified),1,-16,30*,11,-1,-16
Cc1c(C(=O)NCc2ccccc2)oc2ccc(S(=O)(=O)N3CCC4(CC3)OCCO4)cc12,10,-8,12,11,-14,5
CC(C)(C)c1cc(-c2nc(N)nc(N)n2)c(O)c(C(C)(C)C)c1,0,10,-1,-13,24*,5
CCC(CC)c1nnc(NC(=O)CCc2ccccc2)s1,0,15*,-4,8,-1,3
CC1CCC(C(C)C)C(OC(=O)C[n+]2cc(-c3ccc(Cl)cc3)n3c2CCC3)C1 (stereo unspecified),0,-35,29*,53*,-36,-18
COC(=O)[C@]12CCCCC=C1N(CCc1ccc(OC)c(OC)c1)C(=O)[C@H](CC(=O)N1CCC(c3ccccc3)CC1)C2,25,-8,-1,28*,-18,1
CC1=Nn2c(nnc2-c2cc(-c3ccccc3)n[nH]2)SC1,1,11,-14,-5,3,-4
CC(C)CN(C(=O)COC(=O)CCc1c[nH]c2ccccc12)c1c(N)n(Cc2ccccc2)c(=O)[nH]c1=O,2,2,0,7,1,1
CCCCNC(=O)C1c2ccccc2OCC(=O)N1Cc1ccc2c(c1)OCO2 (stereo unspecified),1,1,-3,-1,0,0
CN1C(=O)/C(=C\c2ccc(N(C)C)cc2)OC1=S,30,-11,4,24,-15,96*
CCCCCCCCCCC[N+](C)(C)CC/C=C1/c2ccccc2Sc2ccc(Cl)cc21,1,-19,52*,82*,-18,-8
CN(C)S(=O)(=O)c1ccc(-c2csc(N/N=C/c3ccc(O)cc3)n2)cc1,19,-25,29*,24,-14,-1
SMILES,CHRM4 agonist,M4 PAM,CHRM4 antagonist,CHRM5 antagonist,M5 PAM,M5 ag
COc1ccc(S(=O)(=O)Nc2cccc(/C=C/C(=O)O)c2)cc1,-1,12,1,3,0,-1
CCOC(=O)c1nn(-c2ccc(C)cc2)c(=O)cc1OCC(=O)Nc1cc(C)ccc1OC,-1,-2,-14,-11,10,0
O=C(CCNC(=O)C1CCN(S(=O)(=O)c2ccc(F)cc2)CC1)NCc1ccncc1,0,8,-4,16,-1,-6
O=C(NCc1ccc2c(c1)OCO2)c1nc(S(=O)(=O)Cc2ccccc2F)ncc1Cl,9,-10,38*,16,-3,-4
O=C(COC(=O)CCC1CCCC1)Nc1ccccc1OC(F)F,4,22*,3,6,4,-2
O=C1NC(Cc2ccc(O)cc2)c2nc3cc(F)c(F)cc3c(=O)n2-c2ncccc21 (stereo unspecified),2,7,0,13,0,1
CCOc1ccc(S(=O)(=O)Nc2cccc(C(=O)NCC(c3ccccc3)N(C)C)c2)cc1 (stereo unspecified),16,5,-12,11,-14,-3
CC(C)[C@H](NC(=O)c1ccccc1F)C(=O)NCc1ccc(S(N)(=O)=O)cc1,4,15*,-26,2,10,-3
CCCNC(=O)C1CCC(CNS(=O)(=O)c2cccc3nsnc23)CC1 (stereo unspecified),1,16*,3,-1,6,-4
COc1ccc(CNC(=O)Nc2nc(C(N)Cc3ccc(F)cc3)cs2)cc1 (stereo unspecified),18,-5,19,9,2,9
O=C/C=C/c1c(-c2ccccc2)cc2oc3ccccc3cc1-2,3,1,-6,10,-3,-1
O=C(COC(=O)c1ccc(Br)o1)NCc1ccccc1Cl,0,2,7,10,-17,0
CC1=NN(c2ccccc2)C(=O)/C1=C\C=C1/N(C)c2ccccc2C1(C)C,25,-10,-4,18,-16,36*
CCn1cc(CN2CCC(n3nccc3NC(=O)c3ccc(OC)cc3)CC2)cn1,1,-11,5,-1,-3,-9
CSC1=NS(=O)(=O)c2c(C)nn(C)c2S1,0,-5,4,10,0,1
COc1ccccc1CNC(=O)c1cc(-c2ccncc2)nc2c(Cl)cccc12,7,-4,-6,20,-9,-3
O=S(=O)(Nc1ccc(-c2csc(-c3ccccc3)n2)cc1)c1ccc(F)cc1,0,31*,3,5,0,-1
O=Cc1cn(CC(=O)Nc2ccc3c(c2)OCO3)c2ccccc12,22,-20,22,27*,-20,7
